According to ChEMBL document CHEMBL5321217, “Identification of pyrrolo[3',4':3,4]cyclohepta[1,2-d][1,2]oxazoles as promising new candidates for the treatment of lymphomas” (Eur J Med Chem, 2023):
Active and inactive are the calls of the source. The rule behind the calls is not given here.

Key:
NCI-H226 = experiment: Antiproliferative activity against human NCI-H226 cells assessed as growth inhibition incubated for 72 hrs by MTT assay; type: functional
DU-145 = experiment: Antiproliferative activity against human DU-145 cells assessed as growth inhibition incubated for 72 hrs by MTT assay; type: functional
U-251 = experiment: Antiproliferative activity against human U-251 cells assessed as growth inhibition incubated for 72 hrs by MTT assay; type: functional
A549 [1] = experiment: Induction of cell cycle arrest in human A549 cells assessed as accumulation of cells at G2/M phase at 1 uM incubated for 24 hrs by PI staining based flow cytometry analysis; type: functional
In short: (§1)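 Seeding in 6-well plates, 2 mL medium: A549 5×10^4, CCRF-CEM 2.5×10^5, VL51 2.0×10^5. 24 h treatment, A549 detached with trypsin-EDTA. Cells fixed in 70% ice-cold ethanol, PI-labelled, analysed by flow cytometry. Mean of two independent experiments.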

CCRF-CEM [2] = experiment: Induction of apoptosis in human CCRF-CEM cells assessed as increase in apoptotic cells incubated for 48 hrs by annexin V-FITC and PI staining based flow cytometric analysis; type: functional, cell-based; conditions: dose 1-5 µM
In short: (§2)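 Cells exposed to several concentrations for 48 h, then stained with annexin V-FITC and PI and read by flow cytometry (FL1/FL3). Apoptotic cells = annexin V-positive plus annexin V/PI double-positive. Mean of three independent experiments.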

KM12 = experiment: Antiproliferative activity against human KM12 cells assessed as growth inhibition incubated for 72 hrs by MTT assay; type: functional
VL51 [3] = experiment: Induction of mitochondrial membrane potential depolarization in human VL51 cells at 0.5 to 1 uM measured after 24 hrs by JC-1 fluorescent dye based flow cytometry analysis; type: functional, cell-based; conditions: dose 0.5-1 µM
In short: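 VL51 cells treated 24 h at 0.5 and 1.0 μM, labelled with JC-1, analysed by flow cytometry in FL1 and FL2 channels.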

HL-60(TB) = experiment: Antiproliferative activity against human HL-60(TB) cells assessed as growth inhibition incubated for 72 hrs by […]; type: functional
In short: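 NCI 60-cell-line panel screen. […] Compounds were dissolved in DMSO as 10 mM stocks, and DMSO in the assays stayed at or below 0.1%.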

NCI-H322M = experiment: Antiproliferative activity against human NCI-H322M cells assessed as growth inhibition incubated for 72 hrs by MTT assay; type: functional
SU-DHL10 = experiment: Antiproliferative activity against human SU-DHL-10 cells assessed as cell growth inhibition measured after 72 hrs by MTT assay; type: functional, cell-based; conditions: SU-DHL10, 72 h
In short: (§3)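 Lymphoma cells grown in RPMI-1640 with 20% FBS, seeded at 5,000–10,000 cells/well by doubling time. Doses 0–10 μM, 1:2 serial dilution, DMSO ≤0.1%, 72 h at 37 °C, 5% CO2. MTT (5 mg/mL stock) added for 4 h, SDS lysis, A570 read against medium-only blanks. IC50 from triplicate assays.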

M14 = experiment: Antiproliferative activity against human M14 cells assessed as growth inhibition incubated for 72 hrs by MTT assay; type: functional
Tubulin = experiment: Inhibition of tubulin assembly (unknown origin); type: protein-complex assay, Homo sapiens
VL51 [4] = experiment: Induction of cell cycle arrest in human VL51 cells assessed as increase in mitotic cells at 1 uM incubated for 24 hrs by PI staining based flow cytometry analysis (reference value: 1.5%); type: functional
MDA-MB-468 = experiment: Antiproliferative activity against human MDA-MB-468 cells assessed as growth inhibition incubated for 72 hrs by MTT assay; type: functional
CCRF-CEM [5] = experiment: Induction of cell cycle arrest in human CCRF-CEM cells assessed as accumulation of cells at G2/M phase at 1 uM incubated for 24 hrs by PI staining based flow cytometry analysis; type: functional; in short: as §1
Hs-578T = experiment: Antiproliferative activity against human Hs-578T cells assessed as growth inhibition incubated for 72 hrs by MTT assay; type: functional
SK-OV-3 = experiment: Antiproliferative activity against human SK-OV-3 cells assessed as growth inhibition incubated for 72 hrs by MTT assay; type: functional
VL51 [6] = experiment: Induction of cell cycle arrest in human VL51 cells assessed as accumulation of cells at M phase by measuring p-Histone H3 positive cells incubated for 24 hrs by PI staining based flow cytometry analysis; type: functional; conditions: dose 0.5-1 µM
MCF7 = experiment: Antiproliferative activity against human MCF7 cells assessed as growth inhibition incubated for 72 hrs by MTT assay; type: functional
A549 [7] = experiment: Induction of apoptosis in human A549 cells assessed as increase in apoptotic cells incubated for 48 hrs by annexin V-FITC and PI staining based flow cytometric analysis; type: functional, cell-based; conditions: dose 1-5 µM; in short: as §2
786-0 = experiment: Antiproliferative activity against human 786-0 cells assessed as growth inhibition incubated for 72 hrs by MTT assay; type: functional
OVCAR-8 = experiment: Antiproliferative activity against human OVCAR-8 cells assessed as growth inhibition incubated for 72 hrs by MTT assay; type: functional
NCI-H522 = experiment: Antiproliferative activity against human NCI-H522 cells assessed as growth inhibition incubated for 72 hrs by MTT assay; type: functional
A549 [8] = experiment: Induction of cell cycle arrest in human A549 cells assessed as reduction in accumulation of cells at S phase at 1 uM incubated for 24 hrs by PI staining based flow cytometry analysis; type: functional; in short: as §1
MDA-MB-435 = experiment: Antiproliferative activity against human MDA-MB-435 cells assessed as growth inhibition incubated for 72 hrs by MTT assay; type: functional
VL51 [9] = experiment: Antiproliferative activity against human VL51 cells assessed as cell growth inhibition measured after 72 hrs by MTT assay; type: functional, cell-based; conditions: VL51, 72 h; in short: as §3
SF-295 = experiment: Antiproliferative activity against human SF-295 cells assessed as growth inhibition incubated for 72 hrs by MTT assay; type: functional
HCT-15 = experiment: Antiproliferative activity against human HCT-15 cells assessed as growth inhibition incubated for 72 hrs by MTT assay; type: functional
PC-3 = experiment: Antiproliferative activity against human PC-3 cells assessed as growth inhibition incubated for 72 hrs by MTT assay; type: functional
[10] = Cytotoxicity against PHA-induced human PBL cells assessed as inhibition of cell growth measured after 72 hrs by MTT assay; type: toxicity, cell-based; conditions: PHA-induced human peripheral blood lymphocytes (PBL)
MDA-MB-231 = experiment: Antiproliferative activity against human MDA-MB-231 cells assessed as growth inhibition incubated for 72 hrs by MTT assay; type: functional
VL51 [11] = experiment: Antiproliferative activity against human VL51 cells assessed as reduction in cell proliferation at 1 uM measured after 72 hrs by MTT assay relative to control; type: functional; parameters: scale not given: the % may be the effect or the level left
In short: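 Single-dose 1 μM screen in lymphoma cells (RPMI-1640, 20% FBS; 5,000–10,000 cells/well), 72 h at 37 °C, 5% CO2, DMSO ≤0.1%. MTT for 4 h, SDS lysis, absorbance at 570 nm. Proliferation expressed as percent of untreated control.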

CCRF-CEM [12] = experiment: Induction of cell cycle arrest in human CCRF-CEM cells assessed as reduction in accumulation of cells at S phase at 1 uM incubated for 24 hrs by PI staining based flow cytometry analysis; type: functional; in short: as §1

Compound | GI50 (NCI-H226) | GI50 (DU-145) | GI50 (U-251) | Activity (A549 [1]) | Activity (CCRF-CEM [2]) | GI50 (KM12) | Activity (VL51 [3]) | GI50 (HL-60(TB)) | GI50 (NCI-H322M) | IC50 (SU-DHL10) | GI50 (M14) | IC50 (Tubulin) | Activity (VL51 [4]) | GI50 (MDA-MB-468) | Activity (CCRF-CEM [5]) | GI50 (Hs-578T) | GI50 (SK-OV-3) | Activity (VL51 [6]) | GI50 (MCF7) | Activity (A549 [7]) | further results
COc1ccc(Cn2cc3c(c2-c2cc(OC)c(OC)c(OC)c2)CCCc2cnoc2-3)cc1N | 2540 nM | 840 nM | 510 nM | Active | Dose-Dependent Effect | 560 nM | Active | 300 nM | 840 nM | 500 nM | 480 nM | 18000 nM | ~18% | 650 nM | Active | 400 nM | 680 nM | Dose-Dependent Effect | 420 nM | Dose-Dependent Effect | GI50 (786-0): 520 nM; GI50 (OVCAR-8): 1570 nM; GI50 (NCI-H522): 260 nM; Activity (A549 [8]): Active; GI50 (MDA-MB-435): 240 nM; IC50 (VL51 [9]): 100 nM; GI50 (SF-295): 500 nM; GI50 (HCT-15): 530 nM; GI50 (PC-3): 430 nM; IC50 at 72 h [10]: > 10000 nM; GI50 (MDA-MB-231): 1150 nM; Activity (VL51 [11]): >50%; Activity (CCRF-CEM [12]): Active
COc1ccc(Cn2cc3c(c2-c2cc(OC)c(OC)c(OC)c2)CCCc2cnoc2-3)cc1 | 1990 nM | 4110 nM | 4470 nM | Active | Dose-Dependent Effect | 690 nM | Active | 350 nM | 3280 nM | 1800 nM | 390 nM | > 20000 nM | ~18% | 560 nM | Active | 1540 nM | 4180 nM | Dose-Dependent Effect | 440 nM | Dose-Dependent Effect | GI50 (786-0): 670 nM; GI50 (OVCAR-8): 4300 nM; GI50 (NCI-H522): 980 nM; Activity (A549 [8]): Active; GI50 (MDA-MB-435): 230 nM; IC50 (VL51 [9]): 400 nM; GI50 (SF-295): 510 nM; GI50 (HCT-15): 480 nM; GI50 (PC-3): 850 nM; IC50 at 72 h [10]: > 10000 nM; GI50 (MDA-MB-231): 2540 nM; Activity (VL51 [11]): >50%; Activity (CCRF-CEM [12]): Active
